{"source": "ChEMBL document CHEMBL1127746", "about": "“Alpha-spirocyclopentyl- and alpha-spirocyclopropyl-gamma-butyrolactones: conformationally constrained derivatives of anticonvulsant and convulsant alpha,alpha-disubstituted gamma-butyrolactones” (J Med Chem, 1994)", "key": {"[1]": {"target": "T1, GABA-A receptor; anion channel (Rattus norvegicus) (UniProt O09028+P15431+P18506+P18508+P19969+P20236+P23574+P23576+P28471+P28473+P30191+P62813+P63079+P63138+Q91ZM7+Q9ES14)", "assay": "Maximum Binding affinity for picrotoxinin (GABA-A) receptor of rat cerebral cortex", "format": "tissue-based", "in_short": "(§1)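 Saturation binding on rat cerebral cortex membranes in 50 mM Tris-citrate using 1-300 nM 35[S]-TBPS with test compound near its IC50, triplicate, 90 min at 25 °C. Filtration and scintillation counting. Kd and Bmax from Scatchard analysis; two or three experiments.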"}, "[2]": {"target": "T1, GABA-A receptor; anion channel (Rattus norvegicus)", "assay": "Percent response relative to current produced by 1 uM GABA in rat hippocampal cells", "format": "functional, cell-based", "details": "Hippocampus", "in_short": "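Whole-cell patch clamp of hippocampal neurons cultured from 1-day-old female Sprague-Dawley pups, 10-21 days in culture, held at -30 mV, CsCl-based pipette solution. 1 μM GABA with compound (10 mM or 1 mM) applied 2 s. Current expressed relative to the mean of GABA controls before and after; only ±10% recovery kept; mean ± SEM.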"}, "[3]": {"target": "GABA-A receptor; anion channel", "assay": "Dissociation constant from displacement of 35[S]-TBPS binding from picrotoxinin (GABA-A) receptor of rat cerebral cortex", "format": "tissue-based", "in_short": "as §1"}, "[4]": {"target": "GABA-A receptor; anion channel", "assay": "Displacement of 35[S]-TBPS from picrotoxinin (GABA-A) receptor of rat neuronal membranes", "format": "cell membranes, Membrane", "in_short": "(§2)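 Female Sprague-Dawley rat cerebral cortex membranes, washed and held in 50 mM Tris-citrate pH 7.5. 2 nM 35[S]-TBPS in NaBr with test compound, triplicate, 90 min at 25 °C. Filtration and scintillation counting; nonspecific binding with 10 μM TBPS or 100 μM picrotoxinin. IC50 by logistic fit of at least five concentrations; two or three experiments.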"}, "[5]": {"assay": "[…] dose at which 50% of the mice have clonic convulsions", "details": "mouse, in vivo; read-out: CD50 (the source's name)", "in_short": "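Female CF-1 mice, 6-8 weeks old; test compound in 30% PEG given ip at 5-10 mice/dose. Animals observed 30 min for clonic seizures after injection. CD50 derived by log10 probit analysis from the number of animals with clonic seizures.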"}, "[6]": {"target": "T1, GABA-A receptor; anion channel (Rattus norvegicus)", "assay": "Percent response relative to current produced by 10 uM GABA in rat hippocampal cells", "format": "functional, cell-based", "details": "Hippocampus"}, "[7]": {"assay": "Dose at which 50% of the mice failed the rotarod neurotoxicity test", "details": "mouse, in vivo", "in_short": "(§3)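 Female CF-1 mice (6-8 weeks) given test compound ip in 30% PEG, 5-10 mice/dose. Neurotoxicity scored as failure on the rotorod test. TD50 derived by log10 probit analysis of dose-response data.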"}, "[8]": {"assay": "Toxic dose at which 50% of the mice failed the rotarod neurotoxicity test", "format": "toxicity", "details": "mouse, in vivo", "in_short": "as §3"}, "Mus musculus": {"tested_on": "Mus musculus", "assay": "Effective dose at which 50% of the mice were protected from clonic seizures induced by pentylenetetrazole (85 mg/kg)", "format": "functional", "in_short": "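Female CF-1 mice, 6-8 weeks old, dosed ip with test compound in 30% PEG (5-10 mice/dose). Non-convulsant compounds then challenged with PTZ 85 mg/kg given as 0.85% solution in 0.9% NaCl. Mice observed 30 min for seizures.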"}, "[9]": {"target": "GABA-A receptor; anion channel", "assay": "Inhibition of 35[S]-TBPS binding to GABA-A (picrotoxin) receptor of rat neuronal membranes", "format": "cell membranes, Membrane", "in_short": "as §2"}, "[10]": {"target": "T1, GABA-A receptor; anion channel (Rattus norvegicus)", "assay": "Percent response relative to current produced by 1 uM GABA in rat hippocampal cells", "details": "Hippocampus"}}, "data": [{"smiles": "CCC1(C(C)(C)C)CCOC1=O", "note": "(stereo not drawn)", "values": [{"measurement": "Bmax (pM (mg of protein)-1)", "setting": "[1]", "value": 1.54}, {"measurement": "Response", "setting": "[2]", "value": 47, "unit": "%"}, {"measurement": "Kd", "setting": "[3]", "value": 46.8, "unit": "nM"}, {"measurement": "IC50", "setting": "[4]", "value": 310, "unit": "nM"}, {"measurement": "TD50", "setting": "[5]", "value": 133, "unit": "mg/kg"}]}, {"smiles": "C[C@@H]1CC[C@H](C)C12CCOC2=O", "note": "(stereo partly drawn)", "values": [{"measurement": "Bmax (pM (mg of protein)-1)", "setting": "[1]", "value": 0.54}, {"measurement": "Response", "setting": "[6]", "value": 198, "unit": "%"}, {"measurement": "TD50", "setting": "[7]", "value": "> 500", "unit": "mg/kg"}, {"measurement": "Kd", "setting": "[3]", "value": 38.5, "unit": "nM"}, {"measurement": "IC50", "setting": "[4]", "value": 780, "unit": "nM"}]}, {"smiles": "CCC1(C(C)C)CCOC1=O", "note": "(stereo not drawn)", "values": [{"measurement": "Bmax (pM (mg of protein)-1)", "setting": "[1]", "value": 1.5}, {"measurement": "Response", "setting": "[6]", "value": 222, "unit": "%"}, {"measurement": "TD50", "setting": "[8]", "value": "> 300", "unit": "mg/kg"}, {"measurement": "Kd", "setting": "[3]", "value": 35.2, "unit": "nM"}, {"measurement": "IC50", "setting": "[4]", "value": 240, "unit": "nM"}, {"measurement": "ED50", "setting": "Mus musculus", "value": 169, "unit": "mg/kg"}]}, {"smiles": "C[C@H]1CC[C@H](C)C12CCOC2=O", "values": [{"measurement": "Bmax (pM (mg of protein)-1)", "setting": "[1]", "value": 1.04}, {"measurement": "Response", "setting": "[2]", "value": 80, "unit": "%"}, {"measurement": "Kd", "setting": "[3]", "value": 35.6, "unit": "nM"}, {"measurement": "IC50", "setting": "[4]", "value": 200, "unit": "nM"}, {"measurement": "TD50", "setting": "[5]", "value": 198, "unit": "mg/kg"}]}, {"smiles": "CC(C)C1(C(C)C)CCOC1=O", "values": [{"measurement": "Bmax (pM (mg of protein)-1)", "setting": "[1]", "value": 1.49}, {"measurement": "Response", "setting": "[6]", "value": 328, "unit": "%"}, {"measurement": "Kd", "setting": "[3]", "value": 33.4, "unit": "nM"}, {"measurement": "IC50", "setting": "[4]", "value": 220, "unit": "nM"}, {"measurement": "TD50", "setting": "[5]", "value": 137, "unit": "mg/kg"}]}, {"smiles": "CCC1(C)CCOC1=O", "note": "(stereo not drawn)", "values": [{"measurement": "Bmax (pM (mg of protein)-1)", "setting": "[1]", "value": 1.27}, {"measurement": "Response", "setting": "[6]", "value": 170, "unit": "%"}, {"measurement": "Kd", "setting": "[3]", "value": 80.7, "unit": "nM"}, {"measurement": "IC50", "setting": "[4]", "value": 2280, "unit": "nM"}]}, {"smiles": "CCC1(CC)CCOC1=O", "values": [{"measurement": "Bmax (pM (mg of protein)-1)", "setting": "[1]", "value": 1.51}, {"measurement": "Response", "setting": "[6]", "value": 301, "unit": "%"}, {"measurement": "Kd", "setting": "[3]", "value": 37.2, "unit": "nM"}, {"measurement": "IC50", "setting": "[4]", "value": 750, "unit": "nM"}]}, {"smiles": "CC1(C)CCOC1=O", "values": [{"measurement": "Response", "setting": "[6]", "value": 41, "unit": "%"}, {"measurement": "TD50", "setting": "[8]", "value": "> 500", "unit": "mg/kg"}, {"measurement": "IC50", "setting": "[9]", "value": 9200, "unit": "nM"}, {"measurement": "ED50", "setting": "Mus musculus", "value": "> 500", "unit": "mg/kg"}]}, {"smiles": "CC1(C)CCCC12CCOC2=O", "note": "(stereo not drawn)", "values": [{"measurement": "Bmax (pM (mg of protein)-1)", "setting": "[1]", "value": 1}, {"measurement": "Response", "setting": "[6]", "value": 327, "unit": "%"}, {"measurement": "TD50", "setting": "[8]", "value": 10, "unit": "mg/kg"}, {"measurement": "Kd", "setting": "[3]", "value": 41.8, "unit": "nM"}, {"measurement": "IC50", "setting": "[4]", "value": 360, "unit": "nM"}]}, {"smiles": "CC1CCCC12CCOC2=O", "note": "(stereo not drawn)", "values": [{"measurement": "Bmax (pM (mg of protein)-1)", "setting": "[1]", "value": 0.93}, {"measurement": "Response", "setting": "[6]", "value": 252, "unit": "%"}, {"measurement": "TD50", "setting": "[8]", "value": "> 500", "unit": "mg/kg"}, {"measurement": "Kd", "setting": "[3]", "value": 39.5, "unit": "nM"}, {"measurement": "IC50", "setting": "[4]", "value": 680, "unit": "nM"}]}, {"smiles": "CC(C)C1(C)CCOC1=O", "note": "(stereo not drawn)", "values": [{"measurement": "Bmax (pM (mg of protein)-1)", "setting": "[1]", "value": 0.99}, {"measurement": "Response", "setting": "[2]", "value": 116, "unit": "%"}, {"measurement": "Kd", "setting": "[3]", "value": 47, "unit": "nM"}, {"measurement": "IC50", "setting": "[4]", "value": 740, "unit": "nM"}]}, {"smiles": "O=C1OCCC12CCCC2", "values": [{"measurement": "Bmax (pM (mg of protein)-1)", "setting": "[1]", "value": 1.04}, {"measurement": "Response", "setting": "[10]", "value": 220, "unit": "%"}, {"measurement": "Kd", "setting": "[3]", "value": 48.8, "unit": "nM"}, {"measurement": "IC50", "setting": "[4]", "value": 810, "unit": "nM"}, {"measurement": "ED50", "setting": "Mus musculus", "value": 385, "unit": "mg/kg"}]}, {"smiles": "C[C@H]1CC12CCOC2=O", "note": "(stereo partly drawn)", "values": [{"measurement": "Bmax (pM (mg of protein)-1)", "setting": "[1]", "value": 1.27}, {"measurement": "Response", "setting": "[6]", "value": 149, "unit": "%"}, {"measurement": "TD50", "setting": "[8]", "value": "> 300", "unit": "mg/kg"}, {"measurement": "Kd", "setting": "[3]", "value": 44.1, "unit": "nM"}, {"measurement": "IC50", "setting": "[4]", "value": 7170, "unit": "nM"}, {"measurement": "ED50", "setting": "Mus musculus", "value": 210, "unit": "mg/kg"}]}, {"smiles": "CC1(C)CC12CCOC2=O", "note": "(stereo not drawn)", "values": [{"measurement": "Bmax (pM (mg of protein)-1)", "setting": "[1]", "value": 0.86}, {"measurement": "TD50", "setting": "[7]", "value": 254, "unit": "mg/kg"}, {"measurement": "Response", "setting": "[2]", "value": 247, "unit": "%"}, {"measurement": "Kd", "setting": "[3]", "value": 35.4, "unit": "nM"}, {"measurement": "IC50", "setting": "[4]", "value": 1140, "unit": "nM"}, {"measurement": "ED50", "setting": "Mus musculus", "value": 221, "unit": "mg/kg"}]}, {"smiles": "C[C@@H]1CC12CCOC2=O", "note": "(stereo partly drawn)", "values": [{"measurement": "Bmax (pM (mg of protein)-1)", "setting": "[1]", "value": 1.14}, {"measurement": "Response", "setting": "[6]", "value": 48, "unit": "%"}, {"measurement": "TD50", "setting": "[8]", "value": "> 500", "unit": "mg/kg"}, {"measurement": "Kd", "setting": "[3]", "value": 40.4, "unit": "nM"}, {"measurement": "IC50", "setting": "[4]", "value": 3410, "unit": "nM"}, {"measurement": "ED50", "setting": "Mus musculus", "value": 259, "unit": "mg/kg"}]}, {"smiles": "O=C1OCCC12CC2", "values": [{"measurement": "Response", "setting": "[6]", "value": 62, "unit": "%"}, {"measurement": "TD50", "setting": "[8]", "value": "> 500", "unit": "mg/kg"}, {"measurement": "IC50", "setting": "[9]", "value": "> 10000", "unit": "nM"}]}]}
